In ChEMBL document CHEMBL4368914, “Tricyclic Indazoles-A Novel Class of Selective Estrogen Receptor Degrader Antagonists” (J Med Chem, 2019):

System: not listed separately
Assay: Intrinsic clearance in rat hepatocytes assessed per million cells
Type: ADME, cell-based, Hepatocyte
Conditions: read-out: CLH
Procedure, shortened: (§1)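 Rate of metabolism (µl/min/10⁶ cells) measured from DMSO stock in isolated hepatocytes diluted to 1x10⁶ cells/mL.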

| hepatocyte CLint [µL/min/1e6 cells] | Structure (SMILES) |
| --- | --- |
| 18 | C[C@@H]1Cc2c(ccc3[nH]ncc23)[C@@H](c2c(F)cc(/C=C/C(=O)O)cc2F)N1CC(C)(F)F |

Target: T1, Estrogen receptor (Homo sapiens, UniProt P03372)
T1 sequence (P03372 whole entry): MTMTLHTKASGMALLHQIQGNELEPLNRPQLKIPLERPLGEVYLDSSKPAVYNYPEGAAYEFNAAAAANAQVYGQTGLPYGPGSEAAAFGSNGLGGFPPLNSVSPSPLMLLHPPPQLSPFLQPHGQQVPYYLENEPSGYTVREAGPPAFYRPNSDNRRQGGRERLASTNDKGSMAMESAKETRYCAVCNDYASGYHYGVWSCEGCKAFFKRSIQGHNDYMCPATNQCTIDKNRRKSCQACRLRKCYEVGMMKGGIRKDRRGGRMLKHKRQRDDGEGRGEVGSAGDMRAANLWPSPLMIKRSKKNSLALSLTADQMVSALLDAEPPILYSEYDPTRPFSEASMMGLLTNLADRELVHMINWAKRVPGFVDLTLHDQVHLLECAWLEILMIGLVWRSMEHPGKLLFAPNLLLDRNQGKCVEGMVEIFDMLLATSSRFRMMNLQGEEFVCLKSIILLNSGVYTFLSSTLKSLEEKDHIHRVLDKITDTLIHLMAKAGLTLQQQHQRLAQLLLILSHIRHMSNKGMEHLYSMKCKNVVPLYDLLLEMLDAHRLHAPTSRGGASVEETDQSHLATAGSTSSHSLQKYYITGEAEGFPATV
Assay: Induction of ERalpha degradation in human MCF7 cells after 18 to 24 hrs by in multiplexed cell assay
Type: cell-based
Conditions: not given
Procedure, shortened: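 MCF-7 cells were kept at 37 °C, 5% CO₂ in phenol red-free RPMI1640 with 5% charcoal-stripped FCS and 2 mmol/L glutamine. Compounds came from 10 mmol/L DMSO stocks.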

| IC50 [µM] | Structure (SMILES) |
| --- | --- |
| 0.000398 | C[C@@H]1Cc2c(ccc3[nH]ncc23)[C@@H](c2c(F)cc(/C=C/C(=O)O)cc2F)N1CC(C)(F)F |

Target: Cytochrome P450 3A4 (Homo sapiens, UniProt P08684)
Sequence (P08684 whole entry): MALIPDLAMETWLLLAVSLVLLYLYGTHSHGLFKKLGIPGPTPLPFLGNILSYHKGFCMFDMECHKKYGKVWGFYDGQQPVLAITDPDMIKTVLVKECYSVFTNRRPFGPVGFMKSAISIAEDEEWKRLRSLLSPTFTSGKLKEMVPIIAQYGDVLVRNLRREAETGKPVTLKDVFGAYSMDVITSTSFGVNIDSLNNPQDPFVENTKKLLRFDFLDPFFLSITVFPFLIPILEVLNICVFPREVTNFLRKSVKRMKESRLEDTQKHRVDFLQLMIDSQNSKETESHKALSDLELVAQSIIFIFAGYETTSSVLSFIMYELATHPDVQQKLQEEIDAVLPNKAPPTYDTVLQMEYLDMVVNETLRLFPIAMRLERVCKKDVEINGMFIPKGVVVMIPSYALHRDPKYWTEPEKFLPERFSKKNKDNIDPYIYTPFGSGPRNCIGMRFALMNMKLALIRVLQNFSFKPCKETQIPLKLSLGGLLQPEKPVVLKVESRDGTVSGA
Assay: Inhibition of CYP3A4 in human liver microsomes
Type: ADME
Conditions: not given
Procedure, shortened: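 High-throughput human liver microsome assay across a panel of five CYP isoforms, giving IC50.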

| IC50 [µM] | Structure (SMILES) |
| --- | --- |
| > 30 | C[C@@H]1Cc2c(ccc3[nH]ncc23)[C@@H](c2c(F)cc(/C=C/C(=O)O)cc2F)N1CC(C)(F)F |

System: not listed separately
Assay: Clearance in dog at 0.5 mg/kg, iv or 1 mg/kg, po
Type: ADME, organism-based, Canis lupus familiaris
Conditions: in vivo
Procedure, shortened: (§2)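 Single IV dose of 0.5 mg/kg and oral dose of 1 mg/kg in rat and dog. Both routes were formulated in 5% DMSO:95% hydroxypropyl β-cyclodextrin (30% w/v), at 1 mL/kg IV and 4 mL/kg PO.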

| clearance [mL/min/kg] | Structure (SMILES) |
| --- | --- |
| 5.4 | C[C@@H]1Cc2c(ccc3[nH]ncc23)[C@@H](c2c(F)cc(/C=C/C(=O)O)cc2F)N1CC(C)(F)F |

System: not listed separately
Assay: Apparent permeability in human Caco2 cells at 10 uM
Type: ADME, cell-based
Conditions: Caco-2
Procedure, shortened: (§3)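 Compound at 10 μM incubated on cultured Caco-2 or MDCK cells. Permeability was measured apical-to-basolateral and basolateral-to-apical, and efflux ratio was taken as (B to A)/(A to B).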

| Papp at 10 µM [×10⁻⁶ cm/s] | Structure (SMILES) |
| --- | --- |
| 5.8 | C[C@@H]1Cc2c(ccc3[nH]ncc23)[C@@H](c2c(F)cc(/C=C/C(=O)O)cc2F)N1CC(C)(F)F |

System: not listed separately
Assay: Oral bioavailability in dog at 1 mg/kg
Type: ADME, organism-based, Canis lupus familiaris
Conditions: in vivo
Procedure, shortened: as §2

| bioavailability [%] | Structure (SMILES) |
| --- | --- |
| 36 | C[C@@H]1Cc2c(ccc3[nH]ncc23)[C@@H](c2c(F)cc(/C=C/C(=O)O)cc2F)N1CC(C)(F)F |

System: not listed separately
Assay: Fraction unbound in mouse plasma by equilibrium dialysis
Type: ADME, cell-free
Conditions: not given

| fraction unbound | Structure (SMILES) |
| --- | --- |
| 0.021 | C[C@@H]1Cc2c(ccc3[nH]ncc23)[C@@H](c2c(F)cc(/C=C/C(=O)O)cc2F)N1CC(C)(F)F |

System: not listed separately
Assay: Intrinsic clearance in human hepatocytes assessed per million cells
Type: ADME, cell-based, Hepatocyte
Conditions: read-out: CLH
Procedure, shortened: as §1

| hepatocyte CLint [µL/min/1e6 cells] | Structure (SMILES) |
| --- | --- |
| 8 | C[C@@H]1Cc2c(ccc3[nH]ncc23)[C@@H](c2c(F)cc(/C=C/C(=O)O)cc2F)N1CC(C)(F)F |

System: not listed separately
Assay: Half life in rat at 0.5 mg/kg, iv or 1 mg/kg, po
Type: ADME, organism-based
Conditions: in vivo
Procedure, shortened: as §2

| half-life [h] | Structure (SMILES) |
| --- | --- |
| 3.7 | C[C@@H]1Cc2c(ccc3[nH]ncc23)[C@@H](c2c(F)cc(/C=C/C(=O)O)cc2F)N1CC(C)(F)F |

System: not listed separately
Assay: Volume of distribution at steady state in dog at 0.5 mg/kg, iv or 1 mg/kg, po
Type: ADME, organism-based, Canis lupus familiaris
Conditions: in vivo, read-out: Vdss
Procedure, shortened: as §2

| Vd [L/kg] | Structure (SMILES) |
| --- | --- |
| 0.63 | C[C@@H]1Cc2c(ccc3[nH]ncc23)[C@@H](c2c(F)cc(/C=C/C(=O)O)cc2F)N1CC(C)(F)F |

System: not listed separately
Assay: Clearance in rat at 0.5 mg/kg, iv or 1 mg/kg, po
Type: ADME, organism-based
Conditions: in vivo
Procedure, shortened: as §2

| clearance [mL/min/kg] | Structure (SMILES) |
| --- | --- |
| 26 | C[C@@H]1Cc2c(ccc3[nH]ncc23)[C@@H](c2c(F)cc(/C=C/C(=O)O)cc2F)N1CC(C)(F)F |

Target: Voltage-gated inwardly rectifying potassium channel KCNH2 (Homo sapiens, UniProt Q12809)
Sequence (Q12809 whole entry): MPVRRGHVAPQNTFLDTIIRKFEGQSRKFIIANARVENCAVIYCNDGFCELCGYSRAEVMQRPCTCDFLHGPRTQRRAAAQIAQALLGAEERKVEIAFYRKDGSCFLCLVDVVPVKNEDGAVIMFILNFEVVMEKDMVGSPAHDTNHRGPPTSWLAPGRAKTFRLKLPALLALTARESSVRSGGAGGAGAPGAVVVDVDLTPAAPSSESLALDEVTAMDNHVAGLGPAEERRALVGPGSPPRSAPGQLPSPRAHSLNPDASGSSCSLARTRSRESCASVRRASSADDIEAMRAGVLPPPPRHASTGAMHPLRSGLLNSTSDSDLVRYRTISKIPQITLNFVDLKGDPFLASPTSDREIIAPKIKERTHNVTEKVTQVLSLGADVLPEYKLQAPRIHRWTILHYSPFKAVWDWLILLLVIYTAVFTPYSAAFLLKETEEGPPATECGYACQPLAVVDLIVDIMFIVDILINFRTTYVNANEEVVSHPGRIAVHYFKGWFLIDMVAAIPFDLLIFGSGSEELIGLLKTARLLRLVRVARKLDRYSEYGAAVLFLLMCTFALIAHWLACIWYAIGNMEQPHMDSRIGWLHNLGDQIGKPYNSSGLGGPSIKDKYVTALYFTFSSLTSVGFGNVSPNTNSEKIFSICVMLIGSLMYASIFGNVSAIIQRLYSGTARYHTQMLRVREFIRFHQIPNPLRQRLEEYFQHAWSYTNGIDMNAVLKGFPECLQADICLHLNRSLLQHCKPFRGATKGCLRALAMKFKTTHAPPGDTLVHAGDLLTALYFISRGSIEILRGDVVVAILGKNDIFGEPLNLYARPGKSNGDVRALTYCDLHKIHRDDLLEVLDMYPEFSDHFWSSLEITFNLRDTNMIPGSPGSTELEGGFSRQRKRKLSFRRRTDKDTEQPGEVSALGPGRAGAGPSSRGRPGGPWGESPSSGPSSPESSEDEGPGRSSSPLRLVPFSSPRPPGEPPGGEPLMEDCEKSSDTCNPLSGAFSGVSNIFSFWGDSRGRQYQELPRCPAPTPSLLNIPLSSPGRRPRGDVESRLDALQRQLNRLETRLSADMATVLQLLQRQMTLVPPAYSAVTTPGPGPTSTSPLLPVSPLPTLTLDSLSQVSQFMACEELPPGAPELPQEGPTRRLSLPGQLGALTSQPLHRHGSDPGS
Assay: Inhibition of human ERG by plate based planar patch clamp assay
Conditions: not given

| Structure (SMILES) | IC50 [µM] |
| --- | --- |
| C[C@@H]1Cc2c(ccc3[nH]ncc23)[C@@H](c2c(F)cc(/C=C/C(=O)O)cc2F)N1CC(C)(F)F | > 100 |

System: not listed separately
Assay: Half life in dog at 0.5 mg/kg, iv or 1 mg/kg, po
Type: ADME, organism-based, Canis lupus familiaris
Conditions: in vivo
Procedure, shortened: as §2

| half-life [h] | Structure (SMILES) |
| --- | --- |
| 4.8 | C[C@@H]1Cc2c(ccc3[nH]ncc23)[C@@H](c2c(F)cc(/C=C/C(=O)O)cc2F)N1CC(C)(F)F |

System: not listed separately
Assay: Fraction unbound in 10% human plasma by equilibrium dialysis
Type: ADME, cell-free
Conditions: 10% plasma
Procedure, shortened: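 Equilibrium dialysis from DMSO stock in 10% plasma, either Alderley Park Han Wistar rat plasma or human plasma.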

| fraction unbound | Structure (SMILES) |
| --- | --- |
| 0.011 | C[C@@H]1Cc2c(ccc3[nH]ncc23)[C@@H](c2c(F)cc(/C=C/C(=O)O)cc2F)N1CC(C)(F)F |

System: not listed separately
Assay: Efflux ratio of apparent permeability in MDCK cells at 10 uM
Type: ADME, cell-based, Canis lupus familiaris
Conditions: dog
Procedure, shortened: as §3

| efflux ratio at 10 µM | Structure (SMILES) |
| --- | --- |
| 1.3 | C[C@@H]1Cc2c(ccc3[nH]ncc23)[C@@H](c2c(F)cc(/C=C/C(=O)O)cc2F)N1CC(C)(F)F |

System: not listed separately
Assay: Intrinsic clearance in dog hepatocytes assessed per million cells
Type: ADME, cell-based, Canis lupus familiaris, Hepatocyte
Conditions: read-out: CLH
Procedure, shortened: as §1

| hepatocyte CLint [µL/min/1e6 cells] | Structure (SMILES) |
| --- | --- |
| 7.1 | C[C@@H]1Cc2c(ccc3[nH]ncc23)[C@@H](c2c(F)cc(/C=C/C(=O)O)cc2F)N1CC(C)(F)F |
